Laboratory results as given in ChEMBL document CHEMBL4651341, “The discovery of a novel series of compounds with single-dose efficacy against juvenile and adult Schistosoma species” (PLoS Negl Trop Dis, 2021).

Tested on: Schistosoma mansoni
Assay: Concentration required to kill 50% of 21 day old worms 5 days after drug treatment.
Assay type: functional, organism-based
Settings: Puerto Rican, 120 h
Procedure, shortened: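 Juvenile S. mansoni (Puerto Rican strain) were perfused from CD1 mice 3 weeks post-infection and washed. They were cultured 6–8 per well in 200 µL DMEM with 2 mM glutamine, penicillin/streptomycin and 10% FCS at 37 °C, 5% CO2. Viability of individual worms was scored on day 5 after dosing (120 h).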

`Oc1ccc(-c2cnc3cnc(-c4cnn(C5CCCC5)c4)cn23)cc1` showed an EC50 greater than 25 µM.

In the case of `Cc1n[nH]c(C)c1-c1cn2c(-c3ccc(O)cc3)cnc2cn1`, the EC50 is reported as greater than 25 µM.

In the case of `COc1ccc(-c2nnc3ccc(-c4ccnc(C(F)(F)F)c4)cn23)cc1OC`, the EC50 is reported as greater than 25 µM.

With `NC(=O)Cc1cccc(-c2cn3c(-c4ccc(O)cc4)cnc3cn2)c1` the EC50 was greater than 25 µM.

Compound `CC(C)c1cccc(-c2ccc3nnc(-c4ccc(S(N)(=O)=O)cc4)n3c2)c1` has an EC50 greater than 25 µM.

`COc1ccc(-c2nnc3ccc(-c4cccc(OC(C)C)c4)cn23)cc1F` gave an EC50 of 25 µM.

`COc1ccc(-c2nnc3ccc(-c4cccc(OC(C)C)c4)cn23)cc1` showed an EC50 greater than 25 µM.

With `COc1cccc(-c2ccc3nnc(-c4ccc(OC)c(OC)c4)n3c2)c1` the EC50 was greater than 25 µM.

For `Cc1c(-c2cn3c(-c4ccc(O)cc4)cnc3cn2)cnn1C`, the EC50 was greater than 25 µM.

`CC(C)c1cccc(-c2ccc3nnc(-c4cnc5[nH]ncc5c4)n3c2)c1` gave an EC50 greater than 25 µM.

`COc1ccc(-c2nnc3ccc(-c4cccc(C(C)C)c4)cn23)c(OC)c1` was tested, and the EC50 was 23.7 µM.

`Cc1ccc(-c2cnc3cnc(-c4cccc(OC(C)C)c4)cn23)cn1` was tested, and the EC50 was greater than 25 µM.

For `CC(C)Oc1cccc(-c2ccc3nnc(-c4ccc([S@+](C)[O-])cc4)n3c2)c1`, the EC50 was greater than 25 µM.

`COc1ccc(-c2cnc3cnc(-c4ccc(C(C)C)cc4)cn23)cc1` gave an EC50 greater than 25 µM.

With `COc1ccc(-c2cnc3cnc(-c4ccc(OC)nc4)cn23)cc1` the EC50 was greater than 25 µM.

Work on `COc1ccc(-c2nnc3ccc(-c4cccc(CO)c4)cn23)cc1OC` yielded an EC50 greater than 25 µM.

`CN(C)Cc1cccc(-c2cn3c(-c4ccc(O)cc4)cnc3cn2)c1` gave an EC50 of 24.6 µM.

For `COc1ccc(-c2nnc3ccc(-c4cccc(C(C)C)c4)cn23)cc1O`, the EC50 was 9.74 µM.

For `CNC(=O)c1cccc(-c2ccc3nnc(-c4ccc(OC)c(OC)c4)n3c2)c1`, the EC50 was greater than 25 µM.

`CC(C)c1cccc(-c2ccc3nnc(-c4ccc(CN)cc4)n3c2)c1` gave an EC50 greater than 25 µM.

Work on `CCOc1cccc(-c2ccc3nnc(-c4ccc(OC)c(OC)c4)n3c2)c1` yielded an EC50 greater than 25 µM.

Compound `Cn1ccc(-c2cn3c(-c4ccc(O)cc4)cnc3cn2)n1` has an EC50 greater than 25 µM.

For `CC(C)Oc1cccc(-c2ccc3nnc(-c4ccc5c(c4)CCO5)n3c2)c1`, the EC50 was greater than 25 µM.

Work on `COc1cc(-c2cn3c(-c4ccc(O)cc4)cnc3cn2)ccn1` yielded an EC50 greater than 25 µM.

Compound `COc1ccc(-c2nnc3ccc(-c4cccc(F)c4)cn23)cc1OC` has an EC50 greater than 25 µM.

With `COc1ccc(-c2cnc3cnc(-c4cccc(F)c4)cn23)cc1` the EC50 was greater than 25 µM.

For `CC(C)c1cccc(-c2cn3c(-c4ccc(OC(F)(F)F)cc4)cnc3cn2)c1`, the EC50 was greater than 25 µM.

`COc1ccc(-c2cnc3cnc(-c4ccc5c(c4)OCCO5)cn23)cc1` was tested, and the EC50 was greater than 25 µM.

For `COc1cc(-c2ccc3nnc(-c4ccc(OC)c(OC)c4)n3c2)ccn1`, the EC50 was greater than 25 µM.

Compound `CC(C)Cn1cc(-c2cn3c(-c4ccc(O)cc4)cnc3cn2)cn1` has an EC50 greater than 25 µM.

Compound `CC(C)c1cccc(-c2ccc3nnc(-c4ccc5[nH]ncc5c4)n3c2)c1` has an EC50 greater than 25 µM.

`COc1cccc(-c2nnc3ccc(-c4cccc(OC(C)C)c4)cn23)n1` was tested, and the EC50 was 12.7 µM.

In the case of `COc1cc(-c2nnc3ccc(-c4cccc(OC(C)C)c4)cn23)ccn1`, the EC50 is reported as greater than 25 µM.

`Oc1ccc(-c2cnc3cnc(-c4cnc(-c5ccccc5)o4)cn23)cc1` was tested, and the EC50 was greater than 25 µM.

`CC(C)Oc1cccc(-c2ccc3nnc(-c4ccc5c(c4)ncn5C)n3c2)c1` gave an EC50 of 25 µM.

`COc1cccc(-c2cn3c(-c4ccc5c(c4)CCO5)cnc3cn2)c1` gave an EC50 greater than 25 µM.

For `COc1ccc(-c2nnc3ccc(-c4cccc(N)c4)cn23)cc1OC`, the EC50 was greater than 25 µM.

Compound `COc1ccc(-c2nnc3ccc(-c4ccc5c(cnn5C)c4)cn23)cc1OC` has an EC50 greater than 25 µM.

`COc1ccc(-c2nnc3ccc(-c4ccc(O)cc4)cn23)cc1OC` was tested, and the EC50 was greater than 25 µM.

For `CC(C)c1cccc(-c2ccc3nnc(-c4ccc(O)cc4)n3c2)c1`, the EC50 was greater than 25 µM.

Compound `COc1ncc(-c2ccc3nnc(-c4ccc(OC)c(OC)c4)n3c2)cn1` has an EC50 greater than 25 µM.

Compound `CC(C)Oc1cccc(-c2cn3c(-c4ccc(N)cc4)cnc3cn2)c1` has an EC50 of 21.3 µM.

`OCCc1cccc(-c2cn3c(-c4ccc(O)cc4)cnc3cn2)c1` was tested, and the EC50 was greater than 25 µM.

`COc1ccc(-c2nnc3ccc(-c4cccc(S(=O)(=O)N5CCOCC5)c4)cn23)cc1OC` gave an EC50 greater than 25 µM.

`COc1ccc(-c2nnc3ccc(-c4cccc(CN)c4)cn23)cc1OC` showed an EC50 greater than 25 µM.

`CC(C)c1cccc(-c2ccc3nnc(-c4ccncc4)n3c2)c1` was tested, and the EC50 was greater than 25 µM.

Work on `COc1ccc(-c2nnc3ccc(-c4cccc(Cl)c4)cn23)cc1OC` yielded an EC50 greater than 25 µM.

`COc1ccc(-c2nnc3ccc(-c4ccc5c(c4)CCO5)cn23)cc1OC` gave an EC50 greater than 25 µM.

Compound `CC(C)Oc1cccc(-c2cn3c(-c4cnn(C)c4)cnc3cn2)c1` has an EC50 greater than 25 µM.

Compound `CC(=O)c1ccc(F)c(-c2cn3c(-c4ccc(O)cc4)cnc3cn2)c1` has an EC50 greater than 25 µM.

In the case of `COc1cccc(-c2cn3c(-c4ccc(OC)c(F)c4)cnc3cn2)c1`, the EC50 is reported as 24.2 µM.

`Oc1ccc(-c2cnc3cnc(-c4ccc5[nH]ncc5c4)cn23)cc1` gave an EC50 greater than 25 µM.

`Cn1cccc(-c2cn3c(-c4ccc(O)cc4)cnc3cn2)c1=O` gave an EC50 greater than 25 µM.

With `Oc1ccc(-c2cnc3cnc(-c4cnn(Cc5ccccc5)c4)cn23)cc1` the EC50 was greater than 25 µM.

`CN(C)C(=O)c1ccc(-c2cn3c(-c4ccc(O)cc4)cnc3cn2)cc1` gave an EC50 greater than 25 µM.

`Cn1cncc1-c1cn2c(-c3ccc(O)cc3)cnc2cn1` showed an EC50 greater than 25 µM.

For `Oc1ccc(-c2cnc3cnc(-c4cccc(-c5ccn[nH]5)c4)cn23)cc1`, the EC50 was greater than 25 µM.

With `CC(C)Oc1cccc(-c2cn3c(-c4ccnn4C)cnc3cn2)c1` the EC50 was greater than 25 µM.

With `Oc1ccc(-c2cnc3cnc(C4=CCOCC4)cn23)cc1` the EC50 was greater than 25 µM.

`CC(C)Oc1cccc(-c2ccc3nnc(-c4ccc(F)cc4)n3c2)c1` was tested, and the EC50 was greater than 25 µM.

Compound `CC(=O)Nc1cccc(-c2cn3c(-c4ccc(O)cc4)cnc3cn2)c1` has an EC50 greater than 25 µM.

Work on `Cn1ncc2c(-c3cn4c(-c5ccc(O)cc5)cnc4cn3)cccc21` yielded an EC50 of 19 µM.

`COc1ccc(-c2nnc3ccc(-c4cccnc4OC)cn23)cc1OC` gave an EC50 greater than 25 µM.

For `COc1ccc(-c2nnc3ccc(-c4ccc(O)nc4)cn23)cc1OC`, the EC50 was greater than 25 µM.

`COc1ccc(-c2nnc3ccc(-c4c(OC)cccc4OC)cn23)cc1OC` gave an EC50 greater than 25 µM.

`CC(C)Oc1cccc(-c2cn3c(-c4cccc(CO)c4)cnc3cn2)c1` was tested, and the EC50 was greater than 25 µM.

With `CC(C)c1cccc(-c2ccc3nnc(-c4ccccn4)n3c2)c1` the EC50 was 14 µM.

In the case of `CC(C)c1cccc(-c2ccc3nnc(-c4cccc(CO)c4)n3c2)c1`, the EC50 is reported as greater than 25 µM.

For `COc1ccc(-c2cnc3cnc(-c4ccnc(C(F)(F)F)c4)cn23)cc1`, the EC50 was greater than 25 µM.

Work on `COc1cccc(-c2cnc3cnc(-c4cccc(OC(C)C)c4)cn23)c1` yielded an EC50 of 24.8 µM.

`Oc1ccc(-c2cnc3cnc(-c4cnn(CC5CC5)c4)cn23)cc1` showed an EC50 greater than 25 µM.

Compound `COc1ccc(-c2nnc3ccc(-c4ccc5cn[nH]c5c4)cn23)cc1OC` has an EC50 greater than 25 µM.

Work on `CC(=O)c1cccc(-c2cn3c(-c4ccc(O)cc4)cnc3cn2)c1` yielded an EC50 greater than 25 µM.

With `COc1ccc(-c2nnc3ccc(-c4cn[nH]c4)cn23)cc1OC` the EC50 was greater than 25 µM.

Compound `COc1ccc(-c2nnc3ccc(-c4ccc(N5CCN(C)CC5)nc4)cn23)cc1OC` has an EC50 greater than 25 µM.

With `Cn1cc(-c2cn3c(-c4ccc(O)cc4)cnc3cn2)ccc1=O` the EC50 was greater than 25 µM.

Work on `COc1ccc(-c2nnc3ccc(-c4ccc(C)nc4)cn23)cc1OC` yielded an EC50 greater than 25 µM.

`COc1ccc(-c2cnc3cnc(-c4cccc(CN)c4)cn23)cc1` showed an EC50 greater than 25 µM.

`COc1cccc(-c2nnc3ccc(-c4cccc(C(C)C)c4)cn23)n1` showed an EC50 of 12.4 µM.

`CC(C)Oc1cccc(-c2cn3c(-c4cncnc4)cnc3cn2)c1` showed an EC50 greater than 25 µM.

Work on `CC(C)c1cccc(-c2ccc3nnc(-c4ccnc(C(F)(F)F)c4)n3c2)c1` yielded an EC50 greater than 25 µM.

`COc1ccc(-c2cnc3cnc(-c4ccccn4)cn23)cc1` was tested, and the EC50 was greater than 25 µM.

In the case of `COc1cc(-c2cnc3cnc(-c4cccc(OC(C)C)c4)cn23)ccn1`, the EC50 is reported as greater than 25 µM.

Work on `CC(C)Oc1cccc(-c2cn3c(-c4ccc(S(N)(=O)=O)cc4)cnc3cn2)c1` yielded an EC50 of 25 µM.

For `COc1ccc(-c2nnc3ccc(-c4ccccn4)cn23)cc1OC`, the EC50 was greater than 25 µM.

In the case of `COc1ccc(-c2nnc3ccc(-c4cccc(OC(C)C)c4)cn23)c(OC)c1`, the EC50 is reported as greater than 25 µM.

Compound `CCOc1cccc(-c2cn3c(-c4ccc(O)cc4)cnc3cn2)c1F` has an EC50 of 15.6 µM.

With `CC(C)Oc1cccc(-c2cn3c(-c4ccc(F)cc4)cnc3cn2)c1` the EC50 was greater than 25 µM.

`COc1cccc(-c2cn3c(-c4ccc(O)cc4)cnc3cn2)n1` showed an EC50 greater than 25 µM.

`Cn1ncc2cccc(-c3cn4c(-c5ccc(O)cc5)cnc4cn3)c21` showed an EC50 greater than 25 µM.

`Cn1nc(C(F)(F)F)cc1-c1cn2c(-c3ccc(O)cc3)cnc2cn1` was tested, and the EC50 was greater than 25 µM.

`COc1cccc(-c2nnc3ccc(-c4cccc(OC(C)C)c4)cn23)c1` showed an EC50 greater than 25 µM.

With `COc1ccc(-c2nnc3ccc(-c4cccc(OC(C)C)c4)cn23)cc1OC` the EC50 was greater than 25 µM.

`OCCn1cc(-c2cn3c(-c4ccc(O)cc4)cnc3cn2)cn1` was tested, and the EC50 was greater than 25 µM.

With `CCCOc1cc(-c2cn3c(-c4ccc(O)cc4)cnc3cn2)ccc1OC` the EC50 was 25 µM.

Compound `CC(C)c1cccc(-c2ccc3nnc(-c4cn[nH]c4)n3c2)c1` has an EC50 greater than 25 µM.

`CC(C)Oc1cccc(-c2cn3c(-c4ccc(CO)cc4)cnc3cn2)c1` was tested, and the EC50 was 25 µM.

`COc1ccc(-c2cnc3cnc(-c4cccc(CO)c4)cn23)cc1` showed an EC50 greater than 25 µM.

For `COc1ccc(-c2cnc3cnc(-c4ccnc(OC)c4)cn23)cc1`, the EC50 was greater than 25 µM.

For `CS(=O)(=O)c1cncc(-c2cn3c(-c4ccc(O)cc4)cnc3cn2)c1`, the EC50 was greater than 25 µM.

`Oc1ccc(-c2cnc3cnc(-c4cccc(C(F)(F)F)c4)cn23)c(Cl)c1` showed an EC50 of 4.26 µM.

`CC(C)c1ccccc1-c1cn2c(-c3ccc(O)cc3)cnc2cn1` showed an EC50 of 16.6 µM.

Work on `COc1ccc(-c2nnc3ccc(-c4cccc(C#N)c4)cn23)cc1OC` yielded an EC50 greater than 25 µM.

Compound `Oc1ccc(-c2cnc3cnc(-c4ccnc(C(F)(F)F)c4)cn23)cc1` has an EC50 greater than 25 µM.

Work on `CC(C)Oc1cccc(-c2ccc3nnc(-c4cccc(C#N)c4)n3c2)c1` yielded an EC50 greater than 25 µM.

`COc1ccc(-c2ccc3nnc(-c4ccc(OC)c(OC)c4)n3c2)cn1` was tested, and the EC50 was greater than 25 µM.

With `CN(C)C(=O)c1cccc(-c2cn3c(-c4ccc(O)cc4)cnc3cn2)c1` the EC50 was greater than 25 µM.

`Cn1cc(-c2cn3c(-c4ccc(O)cc4)cnc3cn2)cn1` showed an EC50 greater than 25 µM.

`COc1ccc(C(C)C)cc1-c1cn2c(-c3ccc(O)cc3)cnc2cn1` showed an EC50 of 6.06 µM.

`COc1ncc(-c2nnc3ccc(-c4cccc(C(C)C)c4)cn23)cn1` gave an EC50 greater than 25 µM.
